Experimental data: ChEMBL document CHEMBL4138314, “Synthesis and Evaluation of N-Phenyl-3-sulfamoyl-benzamide Derivatives as Capsid Assembly Modulators Inhibiting Hepatitis B Virus (HBV)” (J Med Chem, 2018)
≈ marks a conversion by molar mass, not a printed value. Calls of active or inactive are those of the source. No cut-off for these calls is given here.

Columns and labels:
[1] = test system: HBV genotype D; assay: Antiviral activity against HBV genotype D infected in human HepG2.2.15 cells assessed as inhibition of viral DNA level treated twice for 3 days measured after 6 days by real time PCR; assay type: functional, organism-based; conditions: for EC50: Hepatitis B virus; for Activity: hepatitis B virus genotype D
[2] = test system: Hepatitis B virus; assay: Antiviral activity against Hepatitis B virus infected in human HepG2.117 cells assessed as inhibition of viral DNA level after 3 days by real time PCR; assay type: functional, organism-based; conditions: HepG2.117, 72 h
[3] = Kinetic solubility of the compound at pH 7.4 after 4 hrs by UPLC-UV analysis; assay type: physicochemical; conditions: buffer, read-out: Kinetic_solubility
[4] = Drug metabolism in human liver microsomes at 1 uM after 15 mins by LC-MS/MS analysis; assay type: ADME, microsome; conditions: read-out: Drug metabolism
Outline: (§1)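 Compound incubated 15 min with human or mouse liver microsomes; stability expressed as percent turnover (metabolised) at 15 min.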

[5] = Drug metabolism in mouse liver microsomes at 1 uM after 15 mins by LC-MS/MS analysis; assay type: ADME, microsome; conditions: read-out: Drug metabolism; outline: as §1
[6] = (§2) Cytotoxicity against human HepG2 cells after 4 to 6 days by resazurin assay; assay type: cell-based; conditions: HepG2 cells
[7] = Cytotoxicity against human HepG2 cells after 4 days by resazurin assay; assay type: cell-based
[8] = test system: Hepatitis B virus; assay: Induction of HBV capsid core protein CP149 aggregation assessed as ratio between area under the curve for observed amount of core dimer and area under the curve for aggregated core protein at 20 uM after 24 hrs by size exclusion chromatographic analysis
Outline: (§3)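 Recombinant HBV core assembly domain (aa 1–149, Cp149) was incubated with compound at 20 µM for 24 h, with a no-compound control run in parallel. Size exclusion chromatography gave the ratio of Cp149 dimer AUC to aggregated Cp149 AUC.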

[9] = target: Core antigen (Hepatitis B virus) (UniProt Q03732); assay: Induction of HBV Maleimidyl BoDIPY-FL-labeled capsid Cp*150 mutant aggregation incubated for 30 mins measured every 10 secs for 30 mins by fluorescence quenching assay
[10] = Cytotoxicity against human HepG2 cells after 6 days by resazurin assay; assay type: cell-based
[11] = test system: Hepatitis B virus; assay: Induction of HBV capsid core protein CP149 aggregation assessed as large aberrant structure formation at 20 uM after 24 hrs by size exclusion chromatographic analysis; outline: as §3
[12] = test system: HepG2; assay: as §2; assay type: cell-based; conditions: hepg2
[13] = target: 5-hydroxytryptamine receptor 2B (Homo sapiens, UniProt P41595); assay: Antagonist activity at 5-HT2B (unknown origin); assay type: functional
Outline: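 Receptor/ion channel/transporter panel of 80 targets screened at 10 µM, giving percent effect at 5-HT2B; follow-up 5-HT2B functional testing in agonist and antagonist modes, with antagonist IC50 determined.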

[14] = Drug metabolism in human primary hepatocytes assessed as cleavage of N-phenylamide; assay type: ADME, cell-based, Hepatocyte
Outline: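 Compound incubated with primary hepatocytes and checked for cleavage of the N-phenylamide bond.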

Sequence of Core antigen (Hepatitis B virus) (Q03732 as listed by the source): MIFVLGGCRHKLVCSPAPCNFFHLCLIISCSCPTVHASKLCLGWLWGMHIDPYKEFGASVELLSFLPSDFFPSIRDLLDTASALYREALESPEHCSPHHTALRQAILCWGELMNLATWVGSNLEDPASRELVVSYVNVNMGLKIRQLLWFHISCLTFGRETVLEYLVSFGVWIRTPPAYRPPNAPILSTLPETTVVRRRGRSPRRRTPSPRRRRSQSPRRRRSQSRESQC
Sequence of 5-hydroxytryptamine receptor 2B (P41595 whole entry): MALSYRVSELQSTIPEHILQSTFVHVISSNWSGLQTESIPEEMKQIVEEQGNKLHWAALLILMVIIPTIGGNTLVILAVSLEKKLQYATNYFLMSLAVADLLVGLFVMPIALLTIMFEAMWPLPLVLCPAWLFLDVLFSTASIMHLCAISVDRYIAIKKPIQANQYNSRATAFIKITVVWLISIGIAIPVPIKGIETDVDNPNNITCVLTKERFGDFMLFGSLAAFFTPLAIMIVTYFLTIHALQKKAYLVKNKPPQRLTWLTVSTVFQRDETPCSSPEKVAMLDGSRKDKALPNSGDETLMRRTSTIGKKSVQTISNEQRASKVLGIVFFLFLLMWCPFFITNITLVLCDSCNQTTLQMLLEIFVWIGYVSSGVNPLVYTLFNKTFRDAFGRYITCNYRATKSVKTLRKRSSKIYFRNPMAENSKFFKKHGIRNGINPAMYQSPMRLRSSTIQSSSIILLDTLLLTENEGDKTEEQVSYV

SMILES	EC50 [1] [µM]	EC50 [2] [µM]	solubility kinetic at 4 h [3] [µM]	metabolised at 0.25 h, 1 µM [4] [%]	metabolised at 0.25 h, 1 µM [5] [%]	CC50 [6] [µM]	CC50 at 96 h [7] [µM]	Ratio [8]	Activity [9]	Activity [1]	CC50 at 144 h [10] [µM]	Activity [11]	EC20 [12] [µM]	IC50 [13] [µM]	Drug metabolism [14]
CC(C)NS(=O)(=O)c1cccc(C(=O)Nc2ccc(F)c(C(C)C)c2)c1	1.4	2.79	13 (≈ 4.92 µg/mL)	31	96	29.8	–	–	–	–	–	–	–	–	–
O=C(Nc1cccnc1)c1cc(S(=O)(=O)NC2CCCCC2)ccc1F	–	24.8	> 100	57	99	–	> 25	9.8	inactive	–	–	–	–	–	–
CN1CCN(S(=O)(=O)c2cccc(C(=O)Nc3ccc(F)cc3)c2)CC1	26.5	11.1	> 100	53	84	–	> 100	6.3	Active	–	–	–	–	–	–
Cc1cc(NC(=O)c2cccc(S(=O)(=O)N[C@H]3CCOC3)c2)c(F)cc1F	2.22	3.3	> 100	17	69	> 25	–	–	–	–	–	–	–	–	–
Cc1cc(F)cc(NC(=O)c2cccc(S(=O)(=O)NC3CCCC3)c2)c1	0.11	1.51	11 (≈ 4.14 µg/mL)	74	100	–	> 23	–	Active	–	–	–	–	–	–
O=C(Nc1ccncc1)c1cc(S(=O)(=O)NC2CCCCC2)ccc1F	5.3	16.3	> 100	68	75	–	> 25	6	inactive	–	–	–	–	–	–
COc1cc(NC(=O)c2cccc(S(=O)(=O)N[C@H]3CCOC3)c2)ccc1F	2.33	2.66	> 100	20	35	> 25	–	–	–	–	–	–	–	–	–
N#Cc1cc(NC(=O)c2cccc(S(=O)(=O)N[C@H]3CCOC3)c2)ccc1F	0.81	0.98	> 100	13	27	> 50	–	–	–	–	–	–	–	–	–
Cc1cc(NC(=O)c2cccc(S(=O)(=O)NC3CCCC3)c2)ccc1F	0.1	0.42	33 (≈ 12.4 µg/mL)	66	97	–	48.2	0.02	Active	–	–	–	–	–	–
CCN(CC)S(=O)(=O)c1ccc(Cl)c(C(=O)Nc2ccccc2)c1	1.04	–	–	80	–	–	–	0.7	–	Dose-dependent effect	> 25	inactive	–	–	–
Cc1c(F)ccc(NC(=O)c2cccc(S(=O)(=O)N[C@H]3CCOC3)c2)c1F	0.29	0.78	> 100	25	66	> 25	–	–	–	–	–	–	–	–	–
CC(C)NS(=O)(=O)c1cccc(C(=O)Nc2ccc(F)c(F)c2)c1	0.21	0.4	> 100	18	60	–	–	–	Active	–	–	–	1	0.23	–
O=C(Nc1ccc2ccccc2c1)c1cc(S(=O)(=O)NC2CCCCC2)ccc1F	12.7	> 25	< 0.2	36	56	–	13	7.5	inactive	–	–	–	–	–	–
O=C(Nc1cccc2ccccc12)c1cc(S(=O)(=O)NC2CCCCC2)ccc1F	15.6	> 25	12 (≈ 5.12 µg/mL)	94	100	–	> 25	–	inactive	–	–	–	–	–	–
Cc1cc(NC(=O)c2cccc(S(=O)(=O)NC3(C)COC3)c2)c(C)cc1F	3.06	1.91	> 100	1	78	> 25	–	–	–	–	–	–	–	–	–
Cc1ccccc1NC(=O)c1cccc(S(=O)(=O)NC2CCCCC2)c1	4.18	–	–	86	–	–	–	–	–	–	> 25	–	–	–	–

SMILES	EC50 [1] [µM]	EC50 [2] [µM]	solubility kinetic at 4 h [3] [µM]	metabolised at 0.25 h, 1 µM [4] [%]	metabolised at 0.25 h, 1 µM [5] [%]	CC50 [6] [µM]	CC50 at 96 h [7] [µM]	Ratio [8]	Activity [9]	Activity [1]	CC50 at 144 h [10] [µM]	Activity [11]	EC20 [12] [µM]	IC50 [13] [µM]	Drug metabolism [14]
O=C(Nc1ccc(F)cc1)c1cccc(C(=O)NC2CCCCC2)c1	> 100	> 25	< 0.4	56	93	–	> 100	6.4	–	–	–	–	–	0.09	–
O=C(Nc1ccccc1)c1cccc(S(=O)(=O)NC2CCCC2)c1	0.6	–	91 (≈ 31.3 µg/mL)	94	98	–	–	0.3	Active	Dose-dependent effect	27.2	inactive	–	–	–
O=C(Nc1cc(F)cc(F)c1)c1cccc(S(=O)(=O)NC2CCCC2)c1	0.28	0.78	28 (≈ 10.7 µg/mL)	79	100	–	> 25	–	Active	–	–	–	–	–	–
Cc1cc(NC(=O)c2cccc(S(=O)(=O)NC3(C)COC3)c2)ccc1F	0.12	0.3	> 100	7	65	47.1	–	–	Active	–	–	–	–	–	Metabolite_Detected
Cc1c(F)ccc(NC(=O)c2cccc(S(=O)(=O)NC3(C)COC3)c2)c1C	2.74	1.65	> 100	0	77	> 25	–	–	–	–	–	–	–	–	–
O=C(Nc1ccccc1)c1cc(S(=O)(=O)N2CCCCC2)c(Cl)cc1Cl	0.5	–	2 (≈ 0.827 µg/mL)	99	100	–	–	0.2	Active	Dose-dependent effect	> 25	inactive	–	–	–
O=C(Nc1nccs1)c1cc(S(=O)(=O)NC2CCCCC2)ccc1F	29.3	> 25	> 100	85	100	–	> 25	9.7	inactive	–	–	–	–	–	–
O=C(Nc1ccc(F)cc1)c1ccc(Cl)c(S(=O)(=O)N2CCCCCC2)c1	0.66	–	1 (≈ 0.411 µg/mL)	98	100	–	–	0.01	Active	Dose-dependent effect	17	inactive	–	–	–
O=C(Nc1ccc(F)c(F)c1)c1cccc(S(=O)(=O)N[C@H]2CCOC2)c1	0.38	0.51	> 100	5	42	> 50	–	–	–	–	–	–	–	–	–
Cc1cc(NC(=O)c2cccc(S(=O)(=O)NC(C)C)c2)ccc1F	0.07	0.15	41 (≈ 14.4 µg/mL)	26	80	47.5	–	–	Active	–	–	–	–	–	–
CCc1cc(NC(=O)c2cccc(S(=O)(=O)NC(C)C)c2)ccc1F	0.31	2.59	15 (≈ 5.47 µg/mL)	31	88	28.5	–	–	–	–	–	–	–	–	–
Cc1c(NC(=O)c2cccc(S(=O)(=O)N[C@H]3CCOC3)c2)ccc(F)c1F	3.63	1.91	> 100	37	68	> 25	–	–	–	–	–	–	–	–	–
CC(C)NS(=O)(=O)c1cccc(C(=O)Nc2ccc(F)c(C3CC3)c2)c1	0.32	0.91	31 (≈ 11.7 µg/mL)	27	61	35.2	–	–	–	–	–	–	–	–	–
O=C(Nc1ccc(F)c(F)c1)c1cccc(S(=O)(=O)NC2CCCC2)c1	0.093	0.36	46 (≈ 17.5 µg/mL)	45	86	–	> 25	–	Active	–	–	–	–	–	–
O=C(Nc1ccccc1)c1ccc(F)c(S(=O)(=O)NC2CCCCC2)c1	2.23	–	–	100	–	–	–	–	–	Dose-dependent effect	16.4	–	–	–	–
